In ChEMBL document CHEMBL2396594, “Designing allosteric regulators of thrombin. Exosite 2 features multiple subsites that can be targeted by sulfated small molecules for inducing inhibition” (J Med Chem, 2013):

Tests used:
[1] = (§1) Binding affinity to human plasma alpha-thrombin exosite-2 using spectrozyme TH as substrate after overnight incubation at 25 degC by spectrophotometric analysis in presence of 12.8 uM unfractionated heparin; type: cell-free
[2] = species on record: Homo sapiens; assay: as §1; type: cell-free
[3] = (§2) Binding affinity to human plasma alpha-thrombin exosite-2 using spectrozyme TH as substrate after overnight incubation at 25 degC by spectrophotometric analysis in presence of 4.2 uM unfractionated heparin; type: cell-free
[4] = species on record: Homo sapiens; assay: as §2; type: cell-free
[5] = species on record: Homo sapiens; assay: Uncompetitive inhibition of human plasma alpha-thrombin using spectrozyme TH as substrate assessed as decrease in substrate Km at 9.9 uM after 2 hrs at 37 degC by Michaelis-Menten equation analysis relative to control; type: cell-free
Procedure, shortened: (§3)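 5 nM plasma α-thrombin with fixed inhibitor, preincubated overnight at 25 °C or 2 h at 37 °C in 20 mM Tris-HCl pH 7.4, 100 mM NaCl, 2.5 mM CaCl2, 0.1% PEG8000. Initial Spectrozyme TH (2−80 μM) hydrolysis rate read at 405 nm with under 10% substrate consumption. Michaelis−Menten fit gives KM and VMAX; error ±1 SE.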

[6] = species on record: Homo sapiens; assay: Uncompetitive inhibition of human plasma alpha-thrombin using spectrozyme TH as substrate assessed as decrease in substrate Km at 3.6 uM after overnight incubation at 25 degC by Michaelis-Menten equation analysis relative to control; type: cell-free; procedure, shortened: as §3
[7] = Inhibition of recombinant human thrombin R93A mutant expressed in BHK cells using S2238 as substrate after overnight incubation at 25 degC
Procedure, shortened: (§4)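 BHK-expressed, HPC4 immunoaffinity-purified thrombins, activated from prothrombin form. Active-site concentration from amidolysis and antithrombin titration. Enzyme (1.5−7.5 nM final) incubated overnight at 25 °C with inhibitor in Tris pH 7.4 buffer in coated cuvettes. Residual activity from S2238 initial rate at A405, using at least 9−10 points. Logistic fit gives IC50. Ratio is mutant IC50 over wild-type IC50.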

[8] = Inhibition of recombinant human thrombin R101A mutant expressed in BHK cells using S2238 as substrate after overnight incubation at 25 degC; procedure, shortened: as §4
[9] = Inhibition of recombinant human thrombin R126A mutant expressed in BHK cells using S2238 as substrate after overnight incubation at 25 degC; procedure, shortened: as §4
[10] = Inhibition of recombinant human thrombin R165A mutant expressed in BHK cells using S2238 as substrate after overnight incubation at 25 degC; procedure, shortened: as §4
[11] = Inhibition of recombinant human thrombin R173A mutant expressed in BHK cells using S2238 as substrate after overnight incubation at 25 degC; procedure, shortened: as §4
[12] = species on record: Homo sapiens; assay: Selectivity ratio of IC50 for human plasma alpha-thrombin to IC50 for wild type recombinant human thrombin
[13] = Inhibition of recombinant human thrombin K236A mutant expressed in BHK cells using S2238 as substrate after overnight incubation at 25 degC; procedure, shortened: as §4
[14] = system: Plasma; assay: Anticoagulant activity in human plasma assessed as increase in prothrombin time at 568 uM after 30 secs by fibrometric analysis relative to control; type: functional
Procedure, shortened: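 Citrated human plasma, one-stage recalcification, fibrometer read-out. APTT: 90 μL plasma + 10 μL inhibitor or vehicle + prewarmed 0.2% ellagic acid, 4 min, then 25 mM CaCl2 (37 °C). PT: inhibitor + plasma 30 s at 37 °C, then prewarmed thromboplastin. Duplicates. Quadratic trend line fit gives concentration doubling clotting time versus vehicle blank.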

[15] = species on record: Homo sapiens; assay: Inhibition of human plasma alpha-thrombin assessed as spectrozyme TH hydrolysis at 1 to 900 uM preincubated for 10 mins by spectrophotometric analysis relative to control; type: cell-free
Procedure, shortened: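 Human plasma α-thrombin (5 nM final) with inhibitor (1−900 μM final) in 20 mM Tris-HCl pH 7.4, 100 mM NaCl, 2.5 mM CaCl2, 0.1% PEG8000, PEG20000-coated cuvettes, 10 min. Spectrozyme TH then added (30 μM final). Initial rate from A405 increase. Residual activity fitted by logistic equation with floating Hill slope, Y0, YM to give IC50.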

[16] = species on record: Homo sapiens; assay: Uncompetitive inhibition of human plasma alpha-thrombin using spectrozyme TH as substrate assessed as decrease in enzyme Vmax at 3.6 uM after overnight incubation at 25 degC by Michaelis-Menten equation analysis relative to control; type: cell-free; procedure, shortened: as §3

IC50 [1]: 2100 nM | pIC50(app) [2]: 5.68 | IC50 [3]: 1000 nM | pIC50(app) [4]: 6 | fold change (FC) [5]: 4.1 | fold change (FC) [6]: 3.1 | IC50 [7]: 190 nM | pIC50 [7]: 6.73 | IC50 [8]: 390 nM | pIC50 [8]: 6.41 | IC50 [9]: 290 nM | pIC50 [9]: 6.55 | pIC50 [10]: 6.59 | pIC50 [11]: 6.59 | Ratio IC50 [12]: 2.5 | IC50 [13]: 400 nM | pIC50 [13]: 6.4 | Efficacy [15]: 80% | fold change (FC) [16]: 4.3
SMILES: CCOC(=O)c1c(C)oc2cc(OC)c(OCc3oc4cc(OC)c(OCc5oc6cc(OC)c(OS(=O)(=O)[O-])cc6c5C(=O)OCC)cc4c3C(=O)OCC)cc12.[Na+]
fold change (FC) [14]: 2
